ChEMBL document CHEMBL1153793, “New pyridone, thioxopyridine, pyrazolopyridine and pyridine derivatives that modulate inflammatory mediators in stimulated RAW 264.7 murine macrophage” (Eur J Med Chem, 2009)
pIC50: −log10 of the molar value. The source made the active and inactive calls. The calls are words filed in the database; no cut-off is given here.

Experiments:
RAW264.7 [1] = test: Effect on inflammatory mediators in LPS-stimulated mouse RAW264.7 cells assessed as COX-2 accumulation at 20% IC50 after 24 hrs by dot immunoblotting; type: functional
How it was run: (§1)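 20 µg lysate protein dot-blotted, probed with anti-mouse COX-2 or 5-LO, detected by HRP/OPD and normalised to β-actin.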

RAW264.7 [2] = test: Effect on inflammatory mediators in LPS-stimulated mouse RAW264.7 cells assessed as 5-LO accumulation at 20% IC50 after 24 hrs by dot immunoblotting; type: functional; how it was run: as §1
RAW264.7 [3] = test: Effect on inflammatory mediators in mouse RAW264.7 cells assessed as COX-2 accumulation at 20% IC50 after 24 hrs by dot immunoblotting; type: functional; how it was run: as §1
RAW264.7 [4] = test: Cytotoxicity against mouse RAW264.7 cells assessed as cell viability after 24 hrs by MTT assay; type: cell-based; settings: RAW264.7, 24 h, in the assay text read “MTT assay” for “ultra gel clot assay”
How it was run: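 RAW 264.7 macrophages (5×10^4 cells/well) exposed 24 h at 37 °C to a range of compound concentrations, then read by MTT reduction to formazan, solubilised in acidic isopropanol. Viability expressed as mean % of untreated cells (n = 4); 1000 U/ml M-CSF as positive control. IC50 derived.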

RAW264.7 [5] = test: Effect on inflammatory mediators in mouse RAW264.7 cells assessed as PGE2 accumulation at 20% IC50 after 24 hrs by ELISA; type: functional
RAW264.7 [6] = test: Effect on mouse RAW264.7 cell function assessed as FITC-LPS binding to macrophage after 15 mins by fluorimetry; type: functional, cell-based
How it was run: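 5×10^5 RAW 264.7 cells pre-incubated 15 min at 37 °C with compound in RPMI-1640 plus 10% FBS as the CD14/LBP source. FITC-LPS (200 ng/ml) then added for 1 h. After PBS wash, fluorescence read at ex 485/em 530 nm and median fluorescence intensity reported.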

RAW264.7 [7] = test: Effect on inflammatory mediators in mouse RAW264.7 cells assessed as COX-2 accumulation at 20 uM after 24 hrs by dot immunoblotting; type: functional
How it was run: (§2)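 Cells treated 24 h with 20 µM compound, with or without LPS (1 µg/ml). 20 µg soluble lysate protein dot-blotted onto nitrocellulose and probed with rabbit anti-mouse COX-2 or 5-LO, HRP anti-rabbit secondary and OPD colour. Intensity normalised to β-actin dots; four repeats.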

RAW264.7 [8] = test: Effect on inflammatory mediators in mouse RAW264.7 cells assessed as 5-LO accumulation at 20 uM after 24 hrs by dot immunoblotting; type: functional; how it was run: as §2
RAW264.7 [9] = test: Effect on inflammatory mediators in LPS-stimulated mouse RAW264.7 cells assessed as nitrite accumulation at 20% IC50 after 24 hrs by Griess assay; type: functional
RAW264.7 [10] = test: Effect on inflammatory mediators in LPS-stimulated mouse RAW264.7 cells assessed as 5-LO accumulation at 20 uM after 24 hrs by dot immunoblotting; type: functional; how it was run: as §2
RAW264.7 [11] = test: Effect on inflammatory mediators in LPS-stimulated mouse RAW264.7 cells assessed as PGE2 accumulation at 20% IC50 after 24 hrs by ELISA; type: functional
[12] = Antioxidant activity assessed as superoxide radical scavenging activity; type: functional
How it was run: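 Non-cellular assay; superoxide generated by oxidation of 50 µM hypoxanthine with 12 mU xanthine oxidase. Scavenging followed as the rate of nitroblue tetrazolium reduction to formazan. SC50 taken from dose-dependent curves of serial dilutions; superoxide dismutase as standard inhibitor.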

RAW264.7 [13] = test: Effect on inflammatory mediators in mouse RAW264.7 cells assessed as TNF-alpha accumulation at 20% IC50 after 24 hrs by ELISA; type: functional
[14] = Hydroxyl radical scavenging activity assessed as trolox equivalents at 1 uM by ORAC assay; type: functional
How it was run: (§3)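 β-Phycoerythrin fluorescence decay followed kinetically for 2 h at 37 °C with 1 µM compound, against peroxyl and hydroxyl radicals. One ORAC unit = net protection given by 1.0 µM Trolox.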

RAW264.7 [15] = test: Effect on inflammatory mediators in LPS-stimulated mouse RAW264.7 cells assessed as COX-2 accumulation at 20 uM after 24 hrs by dot immunoblotting; type: functional; how it was run: as §2
RAW264.7 [16] = test: Effect on inflammatory mediators in mouse RAW264.7 cells assessed as nitrite accumulation at 20% IC50 after 24 hrs by Griess assay; type: functional
RAW264.7 [17] = test: Effect on inflammatory mediators in mouse RAW264.7 cells assessed as 5-LO accumulation at 20% IC50 after 24 hrs by dot immunoblotting; type: functional; how it was run: as §1
RAW264.7 [18] = test: Effect on inflammatory mediators in LPS-stimulated mouse RAW264.7 cells assessed as TNF-alpha accumulation at 20% IC50 after 24 hrs by ELISA; type: functional
[19] = Peroxyl radical scavenging activity assessed as trolox equivalents at 1 uM by ORAC assay; how it was run: as §3
RAW264.7 [20] = test: Induction of phagocytosis in mouse RAW264.7 cells assessed as phagocytic activity against FITC-zymosan after 1 hr by fluorimetry; type: functional, cell-based
How it was run: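 Cells at 1×10^5/well in phenol red-free RPMI-1640 rested 24 h, then given compound for 1 h. FITC-zymosan added for a further 1 h; cells washed three times and lysed with Triton X-100. Fluorescence read at 485/530 nm and expressed relative to untreated cells (100%).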

Row | Structure (SMILES) | Activity (RAW264.7 [1]) [%] | Activity (RAW264.7 [2]) [%] | Activity (RAW264.7 [3]) [%] | pIC50 (RAW264.7 [4]) | Activity (RAW264.7 [5]) [pg] | Activity (RAW264.7 [6]) | Activity (RAW264.7 [7]) [%] | Activity (RAW264.7 [8]) [%] | Activity (RAW264.7 [9]) [nmol] | Activity (RAW264.7 [10]) [%] | Activity (RAW264.7 [11]) [pg] | SC50 [12] [µg/mL] | Activity (RAW264.7 [13]) [pg] | Activity [14] | Activity (RAW264.7 [15]) [%] | Activity (RAW264.7 [16]) [nmol] | Activity (RAW264.7 [17]) [%] | Activity (RAW264.7 [18]) [pg] | Activity [19] | Activity (RAW264.7 [20])
1 | CC(C)c1ccc(-c2cc(-c3ccc4c(c3)CCCC4)nc(Cl)c2C#N)cc1 | 80.1 | 94.6 | 28.7 | 5.08 | 45.39 | inactive | 28.7 | 29.5 | 611.68 | 94.6 | 2870.25 | > 100 | 350.05 | 1.1 | 80.1 | 439.13 | 29.5 | 5110.4 | 0.92 | 
2 | CC(C)c1ccc(-c2cc(-c3ccc4c(c3)CCCC4)nc(OCC(=O)NCc3ccccc3)c2C#N)cc1 | 20.1 | 61.7 | 20.6 | 5.00 | 48.15 |  |  |  | 32.75 |  | 3260.2 | 24.6 | 69.65 | 3.44 |  | 10.19 | 21.7 | 615.33 | 2.22 | Active
3 | CCOC(=O)COc1nc(-c2ccc3c(c2)CCCC3)cc(-c2ccc(C(C)C)cc2)c1C#N | 31.3 | 38.7 | 18.7 | < 4.30 | 50.5 | Active |  |  | 110.54 |  | 2870.5 | 81.4 | 72.45 | 1.05 |  | 3.19 | 11.9 | 2810.66 | 2.36 | Active
4 | COc1ccc(-c2cc(-c3ccc4c(c3)CCCC4)nc(NCc3ccccc3)c2C#N)cc1OC | 99.2 | 94.7 | 46.3 | 5.31 | 31.29 | inactive |  |  | 915.9 |  | 3010.66 | 38.4 | 2460.46 | 3.54 |  | 720.91 | 30.2 | 5520.55 | 2.95 | inactive
5 | CCOC(=O)COc1nc(-c2ccc3c(c2)CCCC3)cc(-c2ccc(OC)c(OC)c2)c1C#N | 68.7 | 79.6 | 27.5 | 4.58 | 22.4 |  |  |  | 388.4 |  | 2954.2 | 55.7 | 66.57 | 2.47 |  | 2.65 | 21.9 | 3945.11 | 2.01 | 
6 | CC(C)c1ccc(-c2cc(-c3ccc4c(c3)CCCC4)nc(OCC(=O)NN)c2C#N)cc1 | 92.6 | 91.8 | 63.1 | 4.56 | 43.6 |  |  |  | 596.4 |  | 3405.5 | 42.5 | 1364.75 | 0.99 |  | 440.24 | 33.12 | 5754.5 | 0.81 | 
